In article PMC3220761 (ACS chemical biology, 2011):
“And” between values parts separate entries of the source, which are not always exact repeats. Identical values can stand only once. Like-named read-outs stand apart in the source and are kept apart here.

T1: α/SalI 20S proteasome complex (Salinispora tropica, UniProt A4X3P0)
T1 sequence (A4X3P0 49-282): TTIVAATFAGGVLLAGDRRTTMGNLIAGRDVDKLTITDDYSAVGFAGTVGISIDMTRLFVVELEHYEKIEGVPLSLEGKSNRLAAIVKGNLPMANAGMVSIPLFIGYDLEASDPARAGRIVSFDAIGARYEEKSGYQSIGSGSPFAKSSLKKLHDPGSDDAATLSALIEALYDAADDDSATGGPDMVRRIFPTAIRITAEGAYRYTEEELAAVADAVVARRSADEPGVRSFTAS
T1 sequence (A4X745 1-260 partner): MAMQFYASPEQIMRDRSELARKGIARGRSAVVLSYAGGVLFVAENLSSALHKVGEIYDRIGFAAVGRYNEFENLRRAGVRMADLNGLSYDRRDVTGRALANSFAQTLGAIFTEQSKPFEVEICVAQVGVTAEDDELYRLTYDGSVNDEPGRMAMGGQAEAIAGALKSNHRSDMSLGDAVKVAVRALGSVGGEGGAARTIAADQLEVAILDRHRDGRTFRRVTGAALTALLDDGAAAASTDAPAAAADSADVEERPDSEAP

T2: α/β1 20S proteasome complex (Salinispora tropica, UniProt A4X744)
T2 sequence (A4X744 54-279): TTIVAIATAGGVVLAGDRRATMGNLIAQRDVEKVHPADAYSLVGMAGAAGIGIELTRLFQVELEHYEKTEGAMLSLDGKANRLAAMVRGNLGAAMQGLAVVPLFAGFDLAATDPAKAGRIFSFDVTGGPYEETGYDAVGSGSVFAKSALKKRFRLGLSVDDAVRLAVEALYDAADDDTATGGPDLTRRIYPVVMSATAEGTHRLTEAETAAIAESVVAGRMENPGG
T2 sequence (A4X745 1-260 partner): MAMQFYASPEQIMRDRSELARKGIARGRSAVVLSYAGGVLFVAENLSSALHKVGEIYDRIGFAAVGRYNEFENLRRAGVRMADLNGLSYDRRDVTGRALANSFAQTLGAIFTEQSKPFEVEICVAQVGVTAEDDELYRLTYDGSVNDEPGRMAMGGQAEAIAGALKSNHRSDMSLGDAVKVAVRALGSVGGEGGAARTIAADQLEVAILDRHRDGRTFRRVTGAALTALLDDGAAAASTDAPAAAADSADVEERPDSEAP

T3: α/β1 A49V proteasome complex (Salinispora tropica, UniProt A4X744, A102V)
T3 sequence (A4X744 54-279 A102V): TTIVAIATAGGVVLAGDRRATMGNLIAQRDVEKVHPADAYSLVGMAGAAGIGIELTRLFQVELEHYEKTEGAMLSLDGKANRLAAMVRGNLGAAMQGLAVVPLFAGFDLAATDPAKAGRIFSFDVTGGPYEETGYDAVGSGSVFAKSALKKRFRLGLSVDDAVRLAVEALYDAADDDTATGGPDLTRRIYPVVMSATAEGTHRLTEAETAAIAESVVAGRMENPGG
T3 sequence (A4X745 1-260 partner): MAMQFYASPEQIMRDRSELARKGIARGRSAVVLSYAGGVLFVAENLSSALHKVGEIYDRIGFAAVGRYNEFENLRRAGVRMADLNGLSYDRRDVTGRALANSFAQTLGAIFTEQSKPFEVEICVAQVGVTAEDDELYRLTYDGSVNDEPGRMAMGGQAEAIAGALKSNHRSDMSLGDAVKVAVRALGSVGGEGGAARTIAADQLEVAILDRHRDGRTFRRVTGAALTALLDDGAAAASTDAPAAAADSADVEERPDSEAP

T4: α/β1 M45F proteasome complex (Salinispora tropica, UniProt A4X744, M98F)
T4 sequence (A4X744 54-279 M98F): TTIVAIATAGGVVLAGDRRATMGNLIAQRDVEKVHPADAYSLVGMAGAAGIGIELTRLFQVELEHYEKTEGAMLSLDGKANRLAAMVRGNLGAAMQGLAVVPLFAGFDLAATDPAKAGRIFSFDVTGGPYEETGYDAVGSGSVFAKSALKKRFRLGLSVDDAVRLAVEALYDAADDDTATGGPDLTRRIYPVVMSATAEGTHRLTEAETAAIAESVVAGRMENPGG
T4 sequence (A4X745 1-260 partner): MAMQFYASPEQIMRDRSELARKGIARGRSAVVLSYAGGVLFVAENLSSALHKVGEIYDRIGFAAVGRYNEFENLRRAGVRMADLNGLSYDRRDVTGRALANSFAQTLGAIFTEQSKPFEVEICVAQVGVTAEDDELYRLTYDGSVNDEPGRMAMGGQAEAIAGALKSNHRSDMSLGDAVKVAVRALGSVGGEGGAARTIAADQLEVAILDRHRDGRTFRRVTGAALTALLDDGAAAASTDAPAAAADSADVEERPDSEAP

T5: α/SalI F45M proteasome complex (Salinispora tropica, UniProt A4X3P0, F93M)
T5 sequence (A4X3P0 49-282 F93M): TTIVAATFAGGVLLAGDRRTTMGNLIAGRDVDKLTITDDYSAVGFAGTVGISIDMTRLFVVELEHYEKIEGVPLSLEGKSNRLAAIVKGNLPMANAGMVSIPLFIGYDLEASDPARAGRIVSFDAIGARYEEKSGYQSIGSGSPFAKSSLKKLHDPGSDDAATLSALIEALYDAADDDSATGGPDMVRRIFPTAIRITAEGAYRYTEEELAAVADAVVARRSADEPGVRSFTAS
T5 sequence (A4X745 1-260 partner): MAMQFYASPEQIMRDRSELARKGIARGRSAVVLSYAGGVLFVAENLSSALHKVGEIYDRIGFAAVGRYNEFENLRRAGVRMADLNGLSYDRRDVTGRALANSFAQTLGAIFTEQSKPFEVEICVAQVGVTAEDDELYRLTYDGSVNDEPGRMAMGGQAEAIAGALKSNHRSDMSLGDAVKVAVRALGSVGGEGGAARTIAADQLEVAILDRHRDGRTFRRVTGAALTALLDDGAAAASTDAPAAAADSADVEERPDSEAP

T6: α/β1 M45F/A49V proteasome complex (Salinispora tropica, UniProt A4X744, A102V/M98F)
T6 sequence (A4X744 54-279 M98F/A102V): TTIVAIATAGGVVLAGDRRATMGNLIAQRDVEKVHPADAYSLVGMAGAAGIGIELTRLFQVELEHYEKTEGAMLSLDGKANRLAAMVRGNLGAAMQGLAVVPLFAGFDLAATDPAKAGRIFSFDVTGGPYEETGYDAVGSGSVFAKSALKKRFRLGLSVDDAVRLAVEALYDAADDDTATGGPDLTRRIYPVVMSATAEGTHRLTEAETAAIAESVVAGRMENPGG
T6 sequence (A4X745 1-260 partner): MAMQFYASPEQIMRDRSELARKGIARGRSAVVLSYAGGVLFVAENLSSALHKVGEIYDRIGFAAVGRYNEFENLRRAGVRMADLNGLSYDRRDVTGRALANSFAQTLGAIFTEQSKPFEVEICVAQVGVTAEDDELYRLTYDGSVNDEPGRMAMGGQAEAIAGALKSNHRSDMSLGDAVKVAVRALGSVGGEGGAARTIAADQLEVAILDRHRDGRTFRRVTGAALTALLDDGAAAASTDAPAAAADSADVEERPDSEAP


Experiments:
[1] = target: T1, α/SalI 20S proteasome complex; experiment: Proteasome inhibition; type: biochemical; details: for fold increase in IC50 with the α/SalI complex in comparison to the α/β1 complex (resistance): α/SalI versus α/β1
[2] = target: T2, α/β1 20S proteasome complex; experiment: Proteasome inhibition; type: biochemical
[3] = target: T3, α/β1 A49V proteasome complex; experiment: Proteasome inhibition; type: biochemical
[4] = target: T4, α/β1 M45F proteasome complex; experiment: Proteasome inhibition; type: biochemical
[5] = target: T1, α/SalI 20S proteasome complex; experiment: Time-dependence of inhibition, α/SalI; type: biochemical; details: 0.5–100 μM inhibitor, Z-VKM-amc, 3.5 h, 30 °C
In short: (§1)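 Purified S. tropica α/β1 or α/SalI complex (His6-α, E. coli-expressed) in 50 mM Tris-HCl pH 8.0. Test compound (0.5–100 μM final) and 40 μM Z-VKM-amc were pre-warmed to 30 °C. Pre-warmed enzyme was added to 20 μg ml−1 (27 nM) final. Fluorescence (ex 355/em 460 nm) was read every minute for 3.5 h at a constant 30 °C.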

[6] = target: T1, α/SalI 20S proteasome complex; experiment: Irreversibility of inhibition; type: biochemical; details: 250 μM inhibitor for 1.5 h at 30 °C, Z-VKM-amc
In short: (§2)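 Recombinant S. tropica proteasome (His6-tagged α coexpressed with untagged β1 or SalI in E. coli BL21(DE3); Ni-NTA then size-exclusion purified). Enzyme at 20 μg ml−1 in 50 mM Tris-HCl pH 8.0 was held with 250 μM test compound or matching DMSO, 1.5 h, 30 °C. It was buffer-exchanged three times on 30 kDa cutoff filters, then added to 40 μM Z-VKM-amc. Fluorescence (ex 355/em 460 nm) was read every minute for 3 h at 30 °C.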

[7] = target: T5, α/SalI F45M proteasome complex; experiment: Proteasome inhibition; type: biochemical
[8] = target: T2, α/β1 20S proteasome complex; experiment: Time-dependence of inhibition, α/β1; type: biochemical; details: 0.5–100 μM inhibitor, Z-VKM-amc, 3.5 h, 30 °C
In short: as §1

[9] = target: T2, α/β1 20S proteasome complex; experiment: Irreversibility of inhibition; type: biochemical; details: 250 μM inhibitor for 1.5 h at 30 °C, Z-VKM-amc
In short: as §2

[10] = target: T6, α/β1 M45F/A49V proteasome complex; experiment: Proteasome inhibition; type: biochemical
native gel or EMSA = target: the molecule itself; experiment: native gel or EMSA
[11] = IC50, α/SalI complex, substrate Z-VKM-amc 40 μM, mean ± SD, N = 3

Molecule	IC50 [1]	IC50 [2]	IC50 [1, 11]	fold increase in IC50 with the α/SalI complex in comparison to the α/β1 complex (resistance) [1]	binding result (native gel or EMSA)	other results
CC(C)[C@H](O)[C@@]12NC(=O)[C@H](CCCl)[C@]1(C)OC2=O [Antiprotealide, antiprotealide]	> 250 µM	104 ± 7.2 µM				
CC(C)C[C@H](NC(=O)[C@H](Cc1ccccc1)NC(=O)c1cnccn1)B(O)O [Bortezomib, bortezomib, reference compound]			42.7 ± 3.4 µM	13 fold		
C[C@@]12OC(=O)[C@]1([C@@H](O)C1CCC1)NC(=O)[C@@H]2CCCl [Salinosporamide X3, salinosporamide X3]	> 250 µM	> 250 µM				
CCC[C@H](O)[C@@]12NC(=O)[C@H](CCCl)[C@]1(C)OC2=O [Salinosporamide X5, salinosporamide X5]	> 250 µM	> 250 µM				
C[C@@]12OC(=O)[C@]1([C@@H](O)[C@@H]1C=CCC1)NC(=O)[C@@H]2CCCl [Salinosporamide X7, salinosporamide X7]	> 250 µM	3.6 ± 0.2 µM				
C[C@@]12OC(=O)[C@]1([C@@H](O)[C@@H]1C=CCCC1)NC(=O)[C@@H]2CCCl [Salinosporamide A, salinosporamide A]			36.8 ± 2.4 µM	16–30 fold and 30 fold		IC50 [3]: 13.6 ± 2.2 µM; increase in IC50 of α/β1 A49V mutant ([3]; α/β1 A49V versus wild-type α/β1, Z-VKM-amc): greater than a ten-fold increase; IC50 ([1]; IC50, α/SalI complex, substrate Suc-LLVY-amc 40 μM, mean ± SD, N = 3): 52 ± 3.5 µM; IC50 [4]: 1200 ± 100 nM; time-dependence of inhibition [5]: time-dependent inhibition; recovery of proteolytic activity after buffer exchange to remove inhibitor [6]: no recovery of proteolytic activity; IC50 [7]: 45.5 ± 2.3 µM; time-dependence of inhibition [8]: time-dependent inhibition; recovery of proteolytic activity after buffer exchange to remove inhibitor [9]: no recovery of proteolytic activity; IC50 [10]: 15.3 ± 2.2 µM
CC[C@H]1C(=O)N[C@@]2([C@@H](O)[C@@H]3C=CCCC3)C(=O)O[C@@]12C [Salinosporamide B, salinosporamide B]			139 ± 27.3 µM	7 fold		
SalI, proteasome β-subunit of the salinosporamide biosynthetic gene cluster (Strop_1015) (natural protein, Salinispora tropica CNB-440, UniProt A4X3P0 49-282, looked up) TTIVAATFAGGVLLAGDRRTTMGNLIAGRDVDKLTITDDYSAVGFAGTVGISIDMTRLFVVELEHYEKIEGVPLSLEGKSNRLAAIVKGNLPMANAGMVSIPLFIGYDLEASDPARAGRIVSFDAIGARYEEKSGYQSIGSGSPFAKSSLKKLHDPGSDDAATLSALIEALYDAADDDSATGGPDMVRRIFPTAIRITAEGAYRYTEEELAAVADAVVARRSADEPGVRSFTAS					binds	
Salinispora tropica CNB-440 20S proteasome β-subunit β1 (Strop_2244) (natural protein, UniProt A4X744 54-279, looked up) TTIVAIATAGGVVLAGDRRATMGNLIAQRDVEKVHPADAYSLVGMAGAAGIGIELTRLFQVELEHYEKTEGAMLSLDGKANRLAAMVRGNLGAAMQGLAVVPLFAGFDLAATDPAKAGRIFSFDVTGGPYEETGYDAVGSGSVFAKSALKKRFRLGLSVDDAVRLAVEALYDAADDDTATGGPDLTRRIYPVVMSATAEGTHRLTEAETAAIAESVVAGRMENPGG					binds	
Salinispora tropica CNB-440 20S proteasome α-subunit (Strop_2245) (natural protein, UniProt A4X745 1-260, looked up) MAMQFYASPEQIMRDRSELARKGIARGRSAVVLSYAGGVLFVAENLSSALHKVGEIYDRIGFAAVGRYNEFENLRRAGVRMADLNGLSYDRRDVTGRALANSFAQTLGAIFTEQSKPFEVEICVAQVGVTAEDDELYRLTYDGSVNDEPGRMAMGGQAEAIAGALKSNHRSDMSLGDAVKVAVRALGSVGGEGGAARTIAADQLEVAILDRHRDGRTFRRVTGAALTALLDDGAAAASTDAPAAAADSADVEERPDSEAP					binds	
